# Test results reported in paper PMC7069794 (Hepatology (Baltimore, Md.), 2020).
# Legend:
# [1] = test system: Paneth cells / intestinal crypts of WT mice; assay: acute zinc deprivation by dithizone in mice; assay type: in vivo; details: dithizone 75 mg/kg i.p., 6 h
# In short: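 Male WT mice received dithizone at 75 mg/kg i.p., and intestines were collected 6 h later. Small-intestinal crypts were isolated for imaging and bacterial killing, and ileal Defa5 and Lyz1 mRNA was measured relative to untreated mice, n=6. Data are mean±SD, compared by t-test, rank-sum or ANOVA as appropriate (P<0.05).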
# [2] = test system: Hepa1c1c7 mouse hepatoma cells; assay type: cell-based; details: LPS 100 ng/mL, 6 h; n=3
# [3] = test system: pair-fed and alcohol-fed mice; assay: LPS injection 4 hours before finishing chronic feeding in mice; assay type: in vivo; details: LPS 4 mg/kg i.p., n=6
# In short: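 Male mice, 12 weeks old, were fed ethanol-containing Lieber-DeCarli liquid diet (alcohol-fed) or isocaloric control liquid diet (pair-fed) for 8 wk. A single LPS dose of 4 mg/kg was given i.p. 4 h before the end of feeding. Read-out was relative hepatic Lcn2 and Cxcl1 mRNA, n=6. Data are mean±SD, compared by t-test or one-way ANOVA with Newman-Keuls post hoc test (P<0.05).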
# [4] = test system: released crypt components (mainly AMPs) of isolated mouse crypts; assay type: cell-based, mice; details: 10 μmol/L carbamyl choline, then 2 μmol/L TPEN for 30 min; n=6
# In short: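 Crypts isolated from male WT mouse small intestine were treated with 10 μmol/L carbamyl choline to induce granule release. Released material was then exposed to 2 μmol/L TPEN for 30 min for zinc chelation, and its bactericidal activity was measured, n=6. Data are mean±SD.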
# E. coli ML35 = E. coli ML35 killing of HD5 with or without zinc determined by flow cytometry; assay type: cell-based; details: n=6; for bactericidal activity: oxidized and reduced forms of HD5, without zinc
# pepsin = assay type: in vitro ADME
# alcohol-fed mice = assay type: in vivo
# mice = details: cited from earlier work
# [5] = overnight incubation of HD5red with or without zinc, nUHPLC-MS; assay type: physicochemical
molecule,measurement,setting,value
"S=C(N=Nc1ccccc1)NNc1ccccc1 [Dithizone, dithizone]",PC degranulation,[1],rapid PC degranulation
same,crypt bacterial killing,[1]; n=6,impaired
same,expression of Defa5 and Lyz1,"[1]; ileal mRNA, n=6",reduced
lipopolysaccharide [LPS],Lcn2 and Cxcl1 expressions in Hepa1c1c7 hepatocytes,[2],directly stimulated
same,hepatic Cxcl1 expression in AF mice in response to LPS,[3]; alcohol-fed mice,did not further alter
same,hepatic Lcn2 in AF mice in response to LPS,[3]; alcohol-fed mice,only mildly upregulated
same,hepatic Lcn2 and Cxcl1 in PF mice in response to LPS,[3]; pair-fed mice,dramatically upregulated
"c1ccc(CN(CCN(Cc2ccccn2)Cc2ccccn2)Cc2ccccn2)nc1 [TPEN, N,N,N′,N′-Tetrakis(2-pyridylmethyl)ethylenediamine]",bacterial killing of released crypt components after zinc chelation,[4],impaired bacterial killing
"[Zn] [Zinc, zinc]","bacterial viability, zinc alone",E. coli ML35; zinc without HD5,did not affect bacterial viability
"human α-defensin 5 (peptide, UniProt Q01523 20-94, looked up, Defensin-5) Defensin alpha 5: ESLQERADEATTQKQSGEDNQDLAISFAGNGLSALRTSGSQARATCYCRTGRCATRESLSGVCEISGRLYRLCCR",intact HD5 that bypassed gastric digestion,pepsin,75%
same,"intestinal structural changes (slight villous blunting), H&E staining",alcohol-fed mice; AF+HD5 group vs AF group (Fig. S11),improved
same,Verrucomicrobiaceae abundance in cecal contents,"alcohol-fed mice; AF+HD5 mice, mean±SD, AF mice 2.03±0.69%, P<0.001, n=8",20.39±5.29%
same,plasma ALT levels,"alcohol-fed mice; AF+HD5 vs AF, n=8",decreased
same,"A. muciniphila abundance, PCR analysis","alcohol-fed mice; cecal contents, AF+HD5 vs AF, n=4",significantly enriched
same,expression of intestinal Il22,"alcohol-fed mice; ileal mRNA, AF+HD5 vs AF",notably augmented
same,"levels of inflammatory cytokines/chemokines, including Ip10, Tnfa, and Mip2","alcohol-fed mice; ileal mRNA, AF+HD5 vs AF",lowered
same,"expression of ileal α-defensins, including Defa4, Defa20 and Defa21","alcohol-fed mice; ileal mRNA, AF+HD5 vs AF, n=6",upregulated
same,alcohol-impaired distribution of ZO-1 and claudin-1,"alcohol-fed mice; ileum, IF staining and Western blot, n=3",reversed
same,"alcohol-induced Lcn2 and Cxcl1 elevation, macrophage activation, and immune cell infiltration","alcohol-fed mice; liver, mRNA n=6, IHC/IF n=3",reduced
same,plasma ethanol levels and protein levels of CYP2E1 and ALDH2,"alcohol-fed mice; mouse, in vivo",remained the same
same,"PAMP translocation, including endotoxemia and increased hepatic bacterial DNAs","alcohol-fed mice; plasma endotoxin, hepatic 16S rRNAs, n=8",effectively reversed
same,antibacterial function of both forms of HD5 with zinc,"E. coli ML35; HD5 oxidized and reduced forms, with zinc vs without",significantly improved
same,bactericidal activity,E. coli ML35,effectively killed bacteria
same,intestinal injury caused by alcohol and colitis,mice,attenuated
same,Akkermensia sp. in mice,mice; without decreasing microbial diversity,increased
"HD5red: reduced form of HD5 (peptide, UniProt Q01523 20-94, looked up, Defensin-5 reduced form) Defensin alpha 5: ESLQERADEATTQKQSGEDNQDLAISFAGNGLSALRTSGSQARATCYCRTGRCATRESLSGVCEISGRLYRLCCR",bactericidal activity,E. coli ML35,more potent
same,redox state of HD5red after overnight incubation in the absence of zinc,[5]; no zinc,all became oxidized
same,redox state of HD5red after overnight incubation with zinc,[5]; with zinc,a majority of HD5 remained in reduced forms
